How the values were obtained:
Rattus norvegicus [1] = assay: In vivo sterol lowering activity when dosed as 0.03 % of the diet; assay type: functional
How it was run: (§1)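 Normal rats were dosed in the diet. Serum sterol and triglyceride levels were measured and expressed as the mean percent of control values. Significance versus control was reported at p < 0.05, 0.01 and 0.001.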

Rattus norvegicus [2] = assay: In vivo triglyceride lowering activity dosed at 0.10 % of the diet.; assay type: functional; how it was run: as §1
[3] = biological target: T1, Sterol O-acyltransferase 1 (Rattus norvegicus) (UniProt O70536); assay: In vitro inhibition of acyl coenzyme A:cholesterol acyltransferase; parameters: concentration or dose not given beside the values; details: concentration not given here
T1 sequence (whole entry): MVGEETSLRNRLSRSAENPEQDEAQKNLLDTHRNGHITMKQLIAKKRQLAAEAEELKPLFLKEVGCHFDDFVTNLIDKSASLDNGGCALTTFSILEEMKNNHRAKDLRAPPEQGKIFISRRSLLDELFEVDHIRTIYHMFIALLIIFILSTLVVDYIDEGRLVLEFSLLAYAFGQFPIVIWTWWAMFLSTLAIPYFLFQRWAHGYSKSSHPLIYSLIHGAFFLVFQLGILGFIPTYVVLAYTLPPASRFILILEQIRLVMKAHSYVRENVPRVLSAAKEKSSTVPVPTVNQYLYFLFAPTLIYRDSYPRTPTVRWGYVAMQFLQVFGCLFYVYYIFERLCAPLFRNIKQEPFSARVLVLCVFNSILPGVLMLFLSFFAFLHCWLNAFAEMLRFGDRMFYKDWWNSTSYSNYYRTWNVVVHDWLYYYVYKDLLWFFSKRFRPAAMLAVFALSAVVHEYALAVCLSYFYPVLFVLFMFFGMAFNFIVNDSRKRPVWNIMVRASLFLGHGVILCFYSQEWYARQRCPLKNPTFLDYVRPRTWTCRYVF
How it was run: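 Enzyme fatty acyl-CoA:cholesterol acyltransferase (ACAT), assayed in vitro at a single drug concentration of 5.2 μg/mL. The value is the mean percent inhibition of enzyme activity.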

Rattus norvegicus [4] = assay: In vivo sterol lowering activity at dose of 0.10 % of the diet; assay type: functional; how it was run: as §1
Rattus norvegicus [5] = assay: In vivo sterol lowering activity when dosed as 0.01 % of the diet; assay type: functional; how it was run: as §1
Rattus norvegicus [6] = assay: In vivo triglyceride lowering activity when dosed at 0.03 % of the diet; assay type: functional; how it was run: as §1
Rattus norvegicus [7] = assay: In vivo triglyceride lowering activity when dosed as 0.01 % of the diet; assay type: functional; how it was run: as §1

| inhibition [3] [%] | Structure (SMILES) | serum sterol level, percent of control (Rattus norvegicus [1]) [%] | serum triglyceride, percent of control (Rattus norvegicus [2]) [%] | serum sterol level, percent of control (Rattus norvegicus [4]) [%] | serum sterol level, % of control (Rattus norvegicus [5]) [%] | serum triglyceride level, percent of control (Rattus norvegicus [6]) [%] | serum triglyceride level, percent of control (Rattus norvegicus [7]) [%] | Diet (Rattus norvegicus [6]) [%] |
| --- | --- | --- | --- | --- | --- | --- | --- | --- |
| 12 | CCCCCCCCCCCCCCCCN(CC(=O)OCC)c1ccc(C(=O)OC)cc1 | 100 | 104 | 104 | 106 | 97 | 113 |  |
| < 61 | CCCCCCCCCCCCCCCCNc1ccc(C(=O)NCC(O)CO)cc1 (configuration not stated) | 88 | <48 | <72 | 99 | <73 | 114 |  |
| 9 | CCCCCCCCCCCCCCCCNc1ccc(C(=O)C(C(=O)OCC)C(=O)OCC)cc1 | 96 | <59 | <87 | 100 | <66 | <68 |  |
| < 47 | CCCCCCCCCCCCCCCCNc1ccc(C(=O)COC)cc1 | 88 | <65 | 91 | 88 | 85 | 77 |  |
| 13 | CCCCCCCCCCCCCCCCNc1ccc(C(=O)NC(C)(C)C(=O)O)cc1 | 95 | 83 | 88 | 89 | 90 | 84 |  |
| 3 | CCCCCCCCCCCCCCCCNc1ccc(C(=O)SCC(O)CO)cc1 (configuration not stated) | 92 | <64 | <82 | 93 | 83 | 106 |  |
| < 28 | CCCCCCCCCCCCCCCCNc1ccc(C(=O)CC(=O)O)cc1 | 100 | 100 | 104 | 105 | 90 | 80 |  |
| 13 | CCCCCCCCCCCCCCCCNc1ccc(C(=O)OCC(C)(C)CO)cc1 | 93 | 101 | 101 | 97 | 92 | 103 |  |
| 11 | CCCCCCCCCCCCCCCCNc1ccc(C(=O)NS(C)(=O)=O)cc1 | <84 | <54 | <87 | 94 | <73 | 77 |  |
| < 48 | CCCCCCCCCCCCCCCCNC1CCC(C(=O)O)CC1 (configuration not stated) | <86 | 71 | <75 | 97 | 79 | 75 |  |
| 13 | CCCCCCCCCCCCCCCCNc1ccc(C(=O)OCC2CO2)cc1 (configuration not stated) | <75 | <53 | <75 | 92 | <60 | <74 |  |
| 0 | CCCCCCCCCCCCCCCCNc1ccc(C(=O)NC(=O)c2ccccc2)cc1 | <80 | <58 | <75 | 91 | <66 | 76 |  |
| < 43 | CCCCCCCCCCCCCCCCNc1ccc(C(=O)CC(=O)C(=O)OC)cc1 | 96 | 81 | 85 | 92 | 77 | 101 |  |
| 0 | CCCCCCCCCCCCCCCCNc1ccc(O)cc1 | 99 | 104 | 92 | 104 | 124 | 118 |  |
| 63 | CCCCCCCCCCCCCCCCNc1ccc(C(=O)[O-])c(C(=O)[O-])c1.[Na+].[Na+] | 105 | <67 | 101 | 100 | 85 | 110 |  |
| 45 | CCCCCCCCCCCCCCCCNc1ccc(C(=O)OCC(=O)O)cc1 | 88 | <65 | <83 | 87 | 91 | 76 |  |
| 20 | CCCCCCCCCCCCCCCCNc1ccc(C(=O)CO)cc1 | 97 | <71 | <85 | 103 | 75 | 89 |  |
| 14 | CCCCCCCCCCCCCCCCNc1ccc(C(C)=O)cc1 | 119 | 78 | 98 | 129 | 88 | 84 |  |
| 0 | CCCCCCCCCCCCCCCCNc1ccc(C(=O)OC2COC(c3ccccc3)OC2)cc1 (configuration not stated) | 91 | 78 | 99 | 95 |  | 103 | 68 |
| < 18 | CCCCCCCCCCCCCCCCNc1ccc(C(=O)Oc2ccc(C(=O)O)cc2)cc1 | 95 | 109 | 93 | 105 | 81 | 98 |  |
| 0 | CCCCCCCCCCCCCCCCNc1ccc(C2OCCO2)cc1 | <77 | <47 | <71 | <85 | 82 | 100 |  |
| 0 | CCCCCCCCCCCCCCCCNc1ccc(C(=O)Oc2ccc(Cl)cc2)cc1 | <86 | 83 | 91 | 94 | 85 | 91 |  |
| 1 | CCCCCCCCCCCCCCCCNc1ccc(C(=O)SCCO)cc1 | <86 | <59 | <84 | <87 | 74 | 70 |  |
| 2 | CCCCCCCCCCCCCCCCNc1ccc(C(=O)CC(=O)OCC)cc1 | <83 | <30 | <85 | 105 | <53 | 71 |  |
| < 22 | CCCCCCCCCCCCCCCCNc1ccc(C(=O)NS(=O)(=O)c2ccccc2)cc1 | <84 | <36 | <67 | 88 | <55 | 86 |  |
| 57 | CCCCCCCCCCCCCCCCNc1ccc(C(=O)O)c(F)c1 | <77 | <40 | <75 | 93 | 79 | 77 |  |

From ChEMBL document CHEMBL1122366, “Potential antiatherosclerotic agents. 3. Substituted benzoic and non benzoic acid analogues of cetaben” (1983)
